# Source: PubChem (The Scripps Research Institute Molecular Screening Center)
# Shown are actives, neighbours in structure and some others; about 4.6% of the full set was active somewhere.
# GPR7 antagonist – GPR7 receptor antagonists, primary screen, cell-based, fluorescence, single concentration | Neuropeptides B/W receptor type 1 (Homo sapiens), P48145 | GPR7-expressing cells, fluorescence antagonist assay | inhibition, % at 4.4 µM | 1.1% of 290,000 active | AID 1861, 2009; in the data active means inhibition above about 16%, passing the limit was not always enough;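 further: cells stimulated with the agonist NPW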
# Target sequence (P48145 whole entry, looked up): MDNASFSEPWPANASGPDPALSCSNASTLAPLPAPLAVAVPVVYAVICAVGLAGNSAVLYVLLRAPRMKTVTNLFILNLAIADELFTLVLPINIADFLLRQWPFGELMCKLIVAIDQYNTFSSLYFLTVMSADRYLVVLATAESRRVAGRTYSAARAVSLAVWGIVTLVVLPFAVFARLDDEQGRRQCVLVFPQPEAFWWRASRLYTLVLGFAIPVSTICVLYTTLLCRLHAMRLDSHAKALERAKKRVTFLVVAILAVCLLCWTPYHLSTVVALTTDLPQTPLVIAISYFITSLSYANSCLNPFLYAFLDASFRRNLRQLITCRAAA
# TAAR1 antagonist – human TAAR1 antagonists, primary screen, Fluo-8 calcium fluorescence, CHO RD-HGA16 cells; 1.5% of 360,000 active; inhibition, % at 3 µM; Trace amine-associated receptor 1 (Homo sapiens), Q96RJ0; antagonist;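 active means inhibition above a per-plate cutoff, the mean inhibition of test compounds on that plate plus 3 SD, cut at about 49% in these data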
#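 Assay system: CHO-derived RD-HGA16 cells stably expressing human TAAR1 plus Gα16. Timing: 140 s kinetic read after compound, 140 s after agonist. Technique: kinetic Fluo-8 calcium fluorescence measurement. Measure: % inhibition of agonist calcium response.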
# CHO parental Ca – ATP-evoked calcium signal inhibitors, parental CHO, primary screen, counter-screen for OX1R antagonist project, cell-based, fluorescence, Fluo-8 calcium dye. parental CHO-K1, ATP-induced calcium, Fluo-8 fluorescence. inhibition, % at 5.6 µM. 0.63% of 330,000 active. AID 463079, 2010;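 active means inhibition above that plate's mean sample inhibition plus 3 SD, cut at about 26% in these data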
#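 material = parental CHO cells | also added = ATP as calcium-mobilizing challenge | dosing = single point at 5.6 µM | detection = intracellular calcium via Fluo-8 no-wash fluorescent dye | read-out = % inhibition | benchmarks = low control ATP plus DMSO, high control DMSO only | repeats = one well per compound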
# OX1R antag-1 – OX1R (HCRTR1) antagonists, primary screen, fluorescence, CHO/OX1R cells, Fluo-8 calcium, orexin A | Fluo-8 calcium fluorescence | inhibition, % at 5 µM | 0.43% of 330,000 active | AID 434989, 2010;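 active means inhibition above its plate's threshold, mean inhibition of all tested compounds on the plate plus 3 SD, cut at about 37% in these data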
# Target sequence (O43613 whole entry, looked up): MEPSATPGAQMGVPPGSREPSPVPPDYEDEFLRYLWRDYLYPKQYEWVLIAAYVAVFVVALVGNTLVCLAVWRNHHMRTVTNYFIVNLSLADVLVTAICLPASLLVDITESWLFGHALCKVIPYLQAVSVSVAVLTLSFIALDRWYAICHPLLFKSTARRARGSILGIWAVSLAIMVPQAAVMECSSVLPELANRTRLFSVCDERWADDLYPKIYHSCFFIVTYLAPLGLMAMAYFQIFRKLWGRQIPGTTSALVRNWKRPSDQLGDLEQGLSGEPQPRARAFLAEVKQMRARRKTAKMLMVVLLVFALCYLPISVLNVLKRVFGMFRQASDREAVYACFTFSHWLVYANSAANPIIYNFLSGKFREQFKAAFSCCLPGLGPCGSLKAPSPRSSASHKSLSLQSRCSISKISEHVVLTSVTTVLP
# TAAR1 agonist – human TAAR1 agonists, primary screen, Fluo-8 calcium fluorescence, CHO RD-HGA16 cells | vehicle wells 0%, saturating PEA agonist 100% | Trace amine-associated receptor 1 (Homo sapiens), Q96RJ0 | 0.99% of 360,000 active | activation, % at 3 µM;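 active means activation above the mean activation of all test compounds in the run plus 3 SD, cut at about 38% in these data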
#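 Assay system – CHO-derived RD-HGA16 cells with stable Gα16 and human TAAR1 · Compound dosing – one-point dosing at 3 µM (nominal) · Incubation – 17-24 h seeding, 75 min 37 °C dye, 30 min RT · Measured by – kinetic Fluo-8 calcium fluorescence · Control set – DMSO vehicle as 0%, PEA at EC100 as 100% · Repeats – single well for each compound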
# OX1R antag-2 – antagonists of human orexin 1 receptor (OX1R); Orexin/Hypocretin receptor type 1 (Homo sapiens), O43613; OX1R-expressing cells, FRET antagonist read-out; inhibition, % at 6.6 µM; 1.8% of 330,000 active; AID 485270, 2010; in the data active means inhibition mostly above about 38%, no sharp cut-off; inactive means mostly below about 40%
# TAAR1 ag confirm – human TAAR1 agonists, retest of hits, confirmation, Fluo-8 calcium fluorescence, CHO RD-HGA16 cells; shares compounds with TAAR1 agonist; scaled: DMSO 0%, maximal phenethylamine 100%; activation, % at 3 µM; 82% of 2,400 active; AID 651783, 2012;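 active means activation above a cutoff set at the run's mean compound activation plus 3 SD, cut at about 39% in these data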
# Ga16 ag counter – nonselective calcium mobilization agonists, CHO-Ga16 cells, counter-screen for hTAAR1 agonist project, cell-based, fluorescence, CHO-Ga16 parental line; shares compounds with TAAR1 agonist; 50% of 2,400 active; activation, % at 3 µM; Fluo-8 calcium fluorescence; normalized to maximal ATP response, DMSO zero;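 active means activation above the run cutoff, the mean activation over all tested wells plus 3 SD, cut at about 12% in these data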
# TAAR1 desensitize – TAAR1 desensitization by agonist hits, confirmation, counter-screen for TAAR1 agonist project, cell-based, fluorescence, tachyphylaxis; shares compounds with TAAR1 agonist; CHO RD-HGA16 hTAAR1, Fluo-8 calcium, beta-PEA response inhibition; inhibition, % at 3 µM; 46% of 2,400 active;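 active means inhibition above the run cutoff, the mean inhibition of all test compounds plus 3 SD, cut at about 49% in these data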;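 further: beta-PEA stimulus applied at its EC80; loss of beta-PEA calcium signal after compound pretreatment read as receptor desensitization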
# Ga16 nonsel ant – inhibition of ATP-evoked calcium response in CHO-Ga16 cells, counter-screen for TAAR1 agonist project, cell-based, fluorescence | 39% of 2,400 active | CHO-Ga16 ATP-induced calcium, Fluo-8 fluorescence | inhibition, % at 3 µM | shares compounds with TAAR1 agonist;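 active means inhibition above the plate's mean compound inhibition plus 3 SD, computed per plate, cut at about 22% in these data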
# A number is an active result; - = inactive; . = no result given.
SMILES,GPR7 antagonist,TAAR1 antagonist,CHO parental Ca,OX1R antag-1,TAAR1 agonist,OX1R antag-2,TAAR1 ag confirm,Ga16 ag counter,TAAR1 desensitize,Ga16 nonsel ant
COc1ccccc1NS(=O)(=O)/C=C/c1ccccc1,-,-,-,-,-,-,.,.,.,.
O=C(N[C@H](C(=O)N1CCC[C@H]1C(=O)NCCc1ccccc1Cl)C1CCCCC1)c1ccccc1,.,65.9,.,.,64.5,.,75.7,-,85.2,-
CCn1cc(C(C)NC(=O)COc2ccc(Cl)cc2C)c(C)n1 (centres undefined),-,-,-,-,-,-,.,.,.,.
O=C(COC(=O)CCc1c[nH]c2ccccc12)NCCc1ccccc1,.,-,-,-,-,-,.,.,.,.
COc1ccc(CC(N)c2csc(Nc3nncc4ccccc34)n2)cc1 (centres undefined),.,-,.,.,61.4,.,82.3,34.0,52.4,31.8
C[C@H](O)[C@@H]1C(=O)N2CCc3ccc(-c4ccccc4)cc3[C@@H]2C[C@@H]1N(C)C(=S)Nc1ccc(F)cc1,.,-,.,.,65.7,.,70.1,34.2,49.2,46.3
Cc1ccccc1S(=O)(=O)NC(=O)C1(C)CCN1C(=O)Cc1ccccc1Cl (centres undefined),.,-,.,.,-,.,.,.,.,.
COc1cccc(CC(=O)OCC(=O)c2cc(OC)c(OC)c(OC)c2)c1,.,-,-,-,-,-,.,.,.,.
Cn1c(CNC(=O)C2CCCCC2)cc2cc(Cl)ccc21,-,70,-,-,65,-,-,-,-,-
CCOc1cc2c(C#N)c(N3CCNCC3)nc(N)c2c(N)n1,-,54,-,-,61,-,83,-,81,-
O=C(O)CCC(=O)NCC1OCCc2ccccc21 (centres undefined),-,-,-,-,53.8,-,-,-,-,-
COC(=O)c1c(NC(=O)CN2CCC(C(N)=O)CC2)c2c(C)cccc2n1C,-,-,-,-,-,-,.,.,.,.
O=C(NCC1CCN(C(=O)C(=O)c2cc3ccccc3o2)CC1)c1cccnc1,.,-,.,.,-,.,.,.,.,.
Nc1ccccc1SSc1ccccc1N,-,-,-,-,46,-,-,-,-,-
COc1cc(OC)nc(Nc2nc(C(N)Cc3ccc(F)cc3)cs2)n1 (centres undefined),.,-,.,.,56.4,.,63.3,37.7,-,34.2
CCC(C)CCN1C(Nc2ccccc2)=NC[C@@H]1CC(C)C (some centres undefined),-,-,-,-,-,-,.,.,.,.
Cc1ccccc1CN1C[C@H]2CON(C)[C@H]2C[C@H]1c1cccc(Br)c1,.,-,.,.,-,.,.,.,.,.
CN(C(=O)[C@@H](Cc1ccccc1)NC(=O)[C@H]1O[C@@H](n2cnc3c(=O)[nH]c(N)nc32)[C@H](O)[C@@H]1O)C1CCCCC1,.,-,.,.,-,.,.,.,.,.
Cc1c(CNCCc2ccccc2Cl)c(C(=O)O)c(C)n1-c1ccccc1,-,64.9,-,-,89.6,-,92.0,25.2,74.3,-
Cc1cc(C)n(-c2nc3ccccc3nc2NCCc2ccccc2)n1,-,-,-,-,61.3,-,-,-,-,-
NC(=O)CC(NC(=O)Cc1ccc(Cl)cc1)c1ccc(NCCc2ccccc2F)c([N+](=O)[O-])c1 (centres undefined),.,.,-,-,.,-,.,-,.,-
O=C(N/N=C/c1ccc(OCc2ccccc2)cc1)c1cc[n+](Cc2ccccc2)cc1,-,-,-,-,-,-,.,.,.,.
CCNC(=O)N1CCN(c2ccc(N3CCN(C(=O)NCC)[C@H](C)C3)c(C)c2)[C@@H](C)C1,.,-,.,.,-,.,.,.,.,.
Cc1ccc(C(=O)NNC(=S)NC(=O)c2ccc(Cl)cc2Cl)cc1,-,107.7,45.0,57.1,171.9,-,160.9,123.0,106.7,101.2
CN(CC(=O)Nc1ccc(F)cc1)C(=O)COC(=O)/C=C/c1ccccc1[N+](=O)[O-],.,-,-,-,-,-,.,.,.,.
SMILES,GPR7 antagonist,TAAR1 antagonist,CHO parental Ca,OX1R antag-1,TAAR1 agonist,OX1R antag-2,TAAR1 ag confirm,Ga16 ag counter,TAAR1 desensitize,Ga16 nonsel ant
CCCCC(=O)NC(=S)NNC(=O)c1ccc(Cl)cc1Cl,-,49.3,.,.,106.2,.,131.1,110.1,79.3,54.6
CCCN(C)C1CN(Cc2cn(CCCC(=O)OC)nn2)S(=O)(=O)C1 (centres undefined),.,-,.,.,-,.,.,.,.,.
O=C(Cn1sc2ccccc2c1=O)Nc1ccc(F)cc1,.,-,.,.,55,.,59,39,-,22
COc1cccc(C(=O)N[C@H](C(=O)N2CCC[C@H]2C(=O)NCCc2ccccc2Cl)C2CCCCC2)c1,.,54.7,.,.,52.2,.,79.1,-,85.6,-
Cc1ccc(C(=O)N2CCC(Cc3ccccc3)CC2)cc1S(=O)(=O)N1CCOCC1,.,-,.,.,-,.,.,.,.,.
CC(=C1C(=O)c2ccccc2C1=O)N1CCc2ccccc2C1,-,.,-,-,.,-,.,-,.,-
O=C(CSc1nnc2ccc(-c3cccnc3)nn12)Nc1ccc(F)cc1,.,-,-,-,-,-,.,.,.,.
CCOC(=O)C1=NN(C(=O)c2ccc(C)cc2)C(O)(c2ccc(Cl)cc2)C1 (centres undefined),-,73,-,-,116,-,69,79,-,42
CCOC(=O)C1=C(C(=O)OCC)C2N(Cc3ccc(Br)cc3)c3ccccc3[C@@]23C[C@@H](C(=O)OC)N(S(=O)(=O)c2ccc(C(F)(F)F)cc2)C3=N1 (some centres undefined),.,-,.,.,-,.,.,.,.,.
CCCCNC(=O)c1ccc2c(c1)S(=O)(=O)c1ccccc1C2=O,-,-,.,.,-,.,.,.,.,.
C=CCNc1sc(C(=O)c2ccc(C)cc2)c(N)c1C#N,-,-,-,-,-,-,.,.,.,.
CC(=O)Nc1ccc(C(=O)N/C(=C/c2ccccc2)C(=O)NCc2ccco2)cc1,-,-,-,-,-,-,.,.,.,.
